From article PMC5518789 (Journal of bone and mineral research : the official journal …, 2017)
“Also recorded” adds a separate entry of the source.

What was measured:
[1] = tested on: PTHrP(12-48) polyclonal Ab; assay: Dot blot with PTHrP; type: binding, chicken; conditions: nitrocellulose, nondenaturing, 100, 10 and 1 ng, chemiluminescence
In short: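 The peptide panel (test peptide, PTHrP(1-141), PTHrP(1-37), PTH(1-34), IL-8) was spotted at 100, 10 and 1 ng on nitrocellulose without denaturation. The probe was a chicken polyclonal IgY raised against the KLH-conjugated test peptide, depleted of PTHrP(1-37) by negative selection and affinity-purified on a test-peptide column. Detection was by chemiluminescence.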

PTHrP(1-15)-mAb = assay: Dot blot with PTHrP; type: binding; conditions: nitrocellulose, 100, 10 and 1 ng, chemiluminescence
In short: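 The test peptide, PTHrP(1-141), PTHrP(1-37), PTH(1-34) and IL-8 were each spotted at 100, 10 and 1 ng onto nitrocellulose under nondenaturing conditions. Blots were probed with an N-terminal PTHrP(1-15) monoclonal antibody and developed by chemiluminescence.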

[2] = tested on: PTHR1 (PTHR1-expressing SaOS2 cells); assay: Competitive cAMP ELISA in SaOS2 cells; type: cell-based, human; conditions: PTH(1-34) 1 and 10 nM, 10 min, IBMX pretreatment, representative of three independent experiments
In short: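 SaOS2 cells were grown in RPMI 1640 with 10% FBS and antibiotics at 37°C and 5% CO₂, with medium changed every 3 days. Confluent cultures were serum-starved for 6 h, pretreated with IBMX for 15 min, then exposed to ligand for 10 min. Cells were lysed, and cAMP was quantified by a competitive ELISA kit following the manufacturer's protocol.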

[3] = tested on: PTHR1 (PTHR1-expressing SaOS2 cells); conditions: cited from earlier work
[4] = tested on: human OCLs and their precursors (PBMCs); assay: Internalization assay in human osteoclasts and precursors; type: cell-based
In short: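 Thawed human PBMCs were seeded at 500,000 cells/well on chamber slides in alpha-MEM + 10% FBS with mCSF (25 ng/mL) ± RANKL (50 ng/mL) at 37°C, 5% CO₂. On day 7, test peptide (100 nM) was added with serum for 15, 30, 60 or 90 min. Cells were fixed in 4% paraformaldehyde (4°C, 15 min), permeabilised with 0.02% Triton X-100 and blocked with BlokHen 1:10. They were stained with chicken anti-test-peptide antibody plus DAPI, with a no-primary control, and imaged by fluorescence or confocal microscopy.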

[5] = tested on: PTHR1 (SaOS2 or any other PTHR1-expressing cell); assay: PTHR1 antagonism of PTHrP; type: cell-based, human; conditions: data not shown
PTHrP(12-48) Ab = assay: Western blot with PTHrP; type: binding, chicken; conditions: SDS-PAGE (12%) immunoblot; PTHrP(12-48) 1 mM, 100 µM, 10 µM; two independent series of experiments
In short: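 Peptides and IL-8 were run on 12% SDS-PAGE and transferred to nitrocellulose. Blots were blocked for 30 min in BlokHen (1:10 in water), then washed in PBS with 0.05% Tween-20. They were probed with chicken polyclonal IgY (raised against KLH-conjugated PTHrP(12-48) and PEG-precipitated from egg yolk) or a PTHrP(1-15) monoclonal, then a secondary antibody. Detection was by chemiluminescence. Blots were stripped for 30 min at RT and reprobed for IL-8.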

[6] = tested on: human OCL precursors and differentiated OCLs (PBMCs); assay: Cleaved caspase 3; type: cell-based; conditions: for total cells positive for cleaved caspase-3, controls day 0: OCL precursors, vehicle or mCSF without or with RANKL on day 0, 24 h
In short: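 Frozen human PBMCs were thawed at 37°C and seeded at 500,000 cells/well on chamber slides in alpha-MEM + 10% FBS with mCSF (25 ng/mL) ± RANKL (50 ng/mL) at 37°C, 5% CO₂. Cells were treated 24 h with test peptide (50 nM) or TNFα (200 ng/mL) on day 0 or day 7. They were then fixed, permeabilised and stained with anti-cleaved caspase 3 (Asp175) at 1:400 plus a 1 h secondary, with DAPI nuclei. Positive cells were counted by fluorescence or confocal microscopy.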

[7] = tested on: mesenchymal lineage cells; assay: Effect on mesenchymal lineage cells; type: cell-based; conditions: in vitro or in vivo; data not shown
[8] = tested on: other resident bone and bone marrow cells; assay: Uptake in other resident bone and bone marrow cells; type: cell-based; conditions: in vitro or in vivo; data not shown
cells (PTHR1-dependent) = conditions: cited from earlier work
[9] = tested on: human OCL precursors / OCLs (PBMCs); assay: Osteoclastogenesis, TRAP+ MNC count; type: cell-based; conditions: RANKL 50 ng/mL + mCSF 25 ng/mL versus mCSF; day 10; Fig. 3A, p < 0.001

Molecule: IL-8: interleukin 8, control in dot blots
- recognition by PTHrP(12-48) Ab [1]: not recognized by either PTHrP Ab
- recognition by PTHrP(1-15) mAb (PTHrP(1-15)-mAb): not recognized by either PTHrP Ab

Molecule: PTH(1-34): activates cAMP production via PTHR1, used as a positive control (SVSEIQLMHNLGKHLNSMERVEWLRKKLQDVHNF; Parathyroid hormone; UniProt P01270 32-65, looked up, fragment)
- cAMP production (positive control) [2]: stimulated cAMP production; also recorded: stimulated the expected increase in cAMP
- activation of cAMP production via PTHR1 (literature) ([3]; 50 nM): activates cAMP production via PTHR1

Molecule: PTHrP(1-36): PTHR1 ligand to which SaOS2 cells respond [reference compound]
- internalization into day 7 cells ([4]; PTHrP(1-36), similar treatment (Supplemental Fig. 2)): no internalization
- SaOS2 response / activation of Gαs ([3]; SaOS2 cells, 36 (response), 42 (Gαs)): trigger the activation of Gαs

Molecule: PTHrP(1-37): N-terminal peptide used in dot blots and ELISA
- recognition by PTHrP(1-15) mAb (PTHrP(1-15)-mAb): recognized an antigen present in full-length PTHrP(1-141) as well as PTHrP(1-37)

Molecule: PTHrP(1-141): full-length recombinant PTHrP, gift of Dr. T.J. Martin
- recognition by PTHrP(12-48) Ab [1]: but not PTHrP(1-141)
- recognition by PTHrP(1-15) mAb (PTHrP(1-15)-mAb): recognized an antigen present in full-length PTHrP(1-141)

Molecule: PTHrP(12-48): unique peptide fragment of parathyroid hormone-related protein (PTHrP); New England Peptides Inc. (GKSIQDLRRRFFLHHLIAEIHTAEIRATSEVSPNSKP; Parathyroid hormone-related protein; UniProt P12272 48-84, looked up, fragment)
- antagonist or partial antagonist action at PTHR1 ([5]; SaOS2 or any other PTHR1-expressing cell): unable to show any significant antagonist or partial antagonist actions
- antagonism of PTHrP(1-36) agonist activity at PTHR1 [5]: nor does PTHrP(12-48) antagonize agonist activity of PTHrP(1-36) at the PTHR1
- recognition by PTHrP(1-15) mAb (PTHrP(1-15)-mAb): but not PTHrP(12-48)
- recognition by PTHrP(12-48) Ab (PTHrP(12-48) Ab): specifically recognized the 4-kDa PTHrP(12-48); also recorded: specifically recognized by PTHrP(12-48) Ab
- time to internalization into primary human OCLs and their precursors ([4]; 100 nM, day 7 cells, immunofluorescence): ≤ 60 min
- internalization into OCLs ([4]; 100 nM, in presence of serum, day 7 cells, mCSF (25 ng/mL)+RANKL (50 ng/mL), 15, 30, 60 and 90 min, immunofluorescence, three independent experiments): observed in OCLs 60 min after the addition
- internalization into mononuclear cells (precursors) ([4]; 100 nM, mCSF alone, Fig. 2H panel iv, immunofluorescence): observed in mononuclear cells cultured in the presence of mCSF alone
- cleaved caspase 3-positive cells, day 7 ([6]; 50 nM, 24 h, cells cultured for 7 days, Fig. 4C, D, p < 0.05): significantly increased the number of cleaved caspase 3-positive cells
- cleaved caspase 3 increase compared with TNFα ([6]; PTHrP(12-48) 50 nM versus TNFα 200 ng/ml, 24 h): comparable to the effects observed following treatment with TNFα
- effect on mesenchymal lineage cells [7]: unable to show an effect of PTHrP(12-48) on mesenchymal lineage cells
- uptake in other resident bone and bone marrow cells [8]: unable to show an effect of PTHrP(12-48) on mesenchymal lineage cells or observe any apparent uptake in other resident bone and bone marrow cells

Molecule: PTHrP(67-93): PTHrP fragment shown to translocate into cells (YLTQETNKVETYKEQPLKTPGKKKKGK; Parathyroid hormone-related protein; UniProt P12272 103-129, looked up, fragment)
- translocation into cells (cells (PTHR1-dependent)): translocate into cells in a PTHR1-dependent fashion

Molecule: PTHrP(94-108): PTHrP fragment shown to translocate into cells (PGKRKEQEKKKRRTR; Parathyroid hormone-related protein; UniProt P12272 130-144, looked up, fragment)
- translocation into cells (cells (PTHR1-dependent)): translocate into cells in a PTHR1-dependent fashion

B1: mCSF: culture factor for osteoclast precursors, R&D Systems (protein, UniProt P07141 33-552, looked up)
Macrophage colony-stimulating …: KEVSEHCSHMIGNGHLKVLQQLIDSQMETSCQIAFEFVDQEQLDDPVCYLKKAFFLVQDIIDETMRFKDNTPNANATERLQELSNNLNSCFTKDYEEQNKACVRTFHETPLQLLEKIKNFFNETKNLLEKDWNIFTKNCNNSFAKCSSRDVVTKPDCNCLYPKATPSSDPASASPHQPPAPSMAPLAGLAWDDSQRTEGSSLLPSELPLRIEDPGSAKQRPPRSTCQTLESTEQPNHGDRLTEDSQPHPSAGGPVPGVEDILESSLGTNWVLEEASGEASEGFLTQEAKFSPSTPVGGSIQAETDRPRALSASPFPKSTEDQKPVDITDRPLTEVNPMRPIGQTQNNTPEKTDGTSTLREDHQEPGSPHIATPNPQRVSNSATPVAQLLLPKSHSWGIVLPLGELEGKRSTRDRRSPAELEGGSASEGAARPVARFNSIPLTDTGHVEQHEGSSDPQIPESVFHLLVPGIILVLLTVGGLLFYKWKWRSHRDPQTLDSSVGRPEDSSLTQDEDRQVELPV
- total cells positive for cleaved caspase-3, controls day 0 [6]: less than 25%

B2: RANKL: receptor activator of NF-κB ligand, R&D Systems (protein, UniProt O14788 140-317, looked up)
Tumor necrosis factor ligand …: IRAEKAMVDGSWLDLAKRSKLEAQPFAHLTINATDIPSGSHKVSLSSWYHDRGWAKISNMTFSNGKLIVNQDGFYYLYANICFRHHETSGDLATEYLQLMVYVTKTSIKIPSSHTLMKGGSTKYWSGNSEFHFYSINVGGFFKLRSGEEISIEVSNPSLLDPDQDATYFGAFKVRDID
- number of TRAP+ MNCs, effect of RANKL [9]: significantly increased the number of TRAP+ MNCs
- total cells positive for cleaved caspase-3, controls day 0 [6]: less than 25%
